Results published in ChEMBL document CHEMBL3046353, “Synthesis and fungicidal activity of some 5-membered heterocyclic derivatives containing benzimidazoles” (1993).
Activity calls are given as the source filed them. The rule behind the calls is not given here.

Key:
Sagittaria latifolia [1] = experiment: Herbicidal activity against Sagittaria latifolia (broadleaf arrowhead) under paddy conditions; type: functional, organism-based
Sagittaria latifolia [2] = experiment: Pre-emergence herbicidal activity against Sagittaria latifolia (broadleaf arrowhead); type: functional, organism-based
Sagittaria latifolia [3] = experiment: Post-emergence herbicidal activity against Sagittaria latifolia (broadleaf arrowhead); type: functional, organism-based
Schoenoplectus acutus [4] = experiment: Herbicidal activity against Schoenoplectus acutus (hardstem bulrush) under paddy conditions; type: functional, organism-based
Schoenoplectus acutus [5] = experiment: Post-emergence herbicidal activity against Schoenoplectus acutus (hardstem bulrush); type: functional, organism-based
Schoenoplectus acutus [6] = experiment: Pre-emergence herbicidal activity against Schoenoplectus acutus (hardstem bulrush); type: functional, organism-based
Echinochloa crus-galli [7] = experiment: Herbicidal activity against Echinochloa crus-galli (barnyard grass) under paddy conditions; type: functional, organism-based
Echinochloa crus-galli [8] = experiment: Post-emergence herbicidal activity against Echinochloa crus-galli (barnyard grass); type: functional, organism-based
Oryza sativa [9] = experiment: Herbicidal activity against Oryza sativa (rice) under paddy conditions; type: functional, organism-based
Echinochloa crus-galli [10] = experiment: Pre-emergence herbicidal activity against Echinochloa crus-galli (barnyard grass); type: functional, organism-based
Oryza sativa [11] = experiment: Pre-emergence herbicidal activity against Oryza sativa (rice); type: functional, organism-based
Abutilon theophrasti [12] = experiment: Post-emergence herbicidal activity against Abutilon theophrasti (velvetleaf); type: functional, organism-based
Oryza sativa [13] = experiment: Post-emergence herbicidal activity against Oryza sativa (rice); type: functional, organism-based
Abutilon theophrasti [14] = experiment: Pre-emergence herbicidal activity against Abutilon theophrasti (velvetleaf); type: functional, organism-based
Convolvulaceae [15] = experiment: Herbicidal activity against Convolvulaceae (morning glory family) under paddy conditions; type: functional, organism-based
Convolvulaceae [16] = experiment: Post-emergence herbicidal activity against Convolvulaceae (morning glory family); type: functional, organism-based
Avena sativa [17] = experiment: Herbicidal activity against Avena sativa under paddy conditions; type: functional, organism-based
Convolvulaceae [18] = experiment: Pre-emergence herbicidal activity against Convolvulaceae (morning glory family); type: functional, organism-based
Avena sativa [19] = experiment: Pre-emergence herbicidal activity against Avena sativa; type: functional, organism-based
Avena sativa [20] = experiment: Post-emergence herbicidal activity against Avena sativa; type: functional, organism-based
Spodoptera litura = experiment: Insecticidal activity against Spodoptera litura; type: functional, organism-based
Tetranychus cinnabarinus = experiment: Insecticidal activity against Tetranychus cinnabarinus (carmine spider mite); type: functional, organism-based
Culex pipiens pallens = experiment: Insecticidal activity against Culex pipiens pallens (mosquito) at 3 to 5 ppm; type: functional, organism-based
Musca domestica = experiment: Insecticidal activity against Musca domestica (house fly); type: functional, organism-based
Rhizoctonia solani = experiment: Fungicidal activity against Rhizoctonia solani at 500 ppm after 7 days by poisoned food technique; type: functional; details: 168 h, read-out: GI
Method in brief: (§1)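 Cultures kept on potato dextrose agar. Each compound, dissolved in acetone, was added to potato dextrose agar at a final 500 ppm (w/v) (poisoned food technique). A disc cut from the periphery of a seven-day-old culture was inoculated onto each set. Control sets held potato dextrose agar only. The read-out is percentage inhibition of fungal growth relative to control.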

Helminthosporium = experiment: Fungicidal activity against Helminthosporium oryzae at 500 ppm after 7 days by poisoned food technique; type: functional; details: 168 h, read-out: GI; method in brief: as §1

| SMILES | Activity (Sagittaria latifolia [1]) | Activity (Sagittaria latifolia [2]) | Activity (Sagittaria latifolia [3]) | Activity (Schoenoplectus acutus [4]) | Activity (Schoenoplectus acutus [5]) | Activity (Schoenoplectus acutus [6]) | Activity (Echinochloa crus-galli [7]) | Activity (Echinochloa crus-galli [8]) | Activity (Oryza sativa [9]) | Activity (Echinochloa crus-galli [10]) | Activity (Oryza sativa [11]) | Activity (Abutilon theophrasti [12]) | Activity (Oryza sativa [13]) | Activity (Abutilon theophrasti [14]) | Activity (Convolvulaceae [15]) | Activity (Convolvulaceae [16]) | Activity (Avena sativa [17]) | Activity (Convolvulaceae [18]) | Activity (Avena sativa [19]) | Activity (Avena sativa [20]) | also measured |
| --- | --- | --- | --- | --- | --- | --- | --- | --- | --- | --- | --- | --- | --- | --- | --- | --- | --- | --- | --- | --- | --- |
| Nn1c(SCc2nc3ccccc3[nH]2)nnc1-c1ccncc1 | inactive | inactive | inactive | inactive | inactive | inactive | inactive | inactive | inactive | inactive | inactive | inactive | inactive | inactive | inactive | inactive | inactive | inactive | inactive | inactive | Activity (Spodoptera litura): inactive; Activity (Tetranychus cinnabarinus): inactive; Activity (Culex pipiens pallens): Active; Activity (Musca domestica): inactive; inhibition of growth at 500 ppm (Rhizoctonia solani): 29.3%; inhibition of growth at 500 ppm (Helminthosporium): 30% |
| Cc1ccc2[nH]c(CSc3nnc(-c4cccc(Cl)c4)n3N)nc2c1 | inactive | inactive | inactive | inactive | inactive | inactive | inactive | inactive | inactive | inactive | inactive | inactive | inactive | inactive | inactive | inactive | inactive | inactive | inactive | inactive | Activity (Spodoptera litura): inactive; Activity (Tetranychus cinnabarinus): inactive; Activity (Culex pipiens pallens): Active; Activity (Musca domestica): inactive; inhibition of growth at 500 ppm (Rhizoctonia solani): 71.2%; inhibition of growth at 500 ppm (Helminthosporium): 82.5% |
| Cc1ccc2[nH]c(CSc3nnc(-c4ccccc4)o3)nc2c1 | inactive | inactive | inactive | inactive | inactive | inactive | inactive | inactive | inactive | inactive | inactive | inactive | inactive | inactive | inactive | inactive | inactive | inactive | inactive | inactive | Activity (Spodoptera litura): inactive; Activity (Tetranychus cinnabarinus): inactive; Activity (Culex pipiens pallens): Active; Activity (Musca domestica): inactive; inhibition of growth at 500 ppm (Rhizoctonia solani): 61.3%; inhibition of growth at 500 ppm (Helminthosporium): 65.3% |
| Cc1ccc2[nH]c(CSc3nnc(-c4ccc(Cl)cc4)o3)nc2c1 | inactive | inactive | inactive | inactive | inactive | inactive | inactive | inactive | inactive | inactive | inactive | inactive | inactive | inactive | inactive | inactive | inactive | inactive | inactive | inactive | Activity (Spodoptera litura): inactive; Activity (Tetranychus cinnabarinus): inactive; Activity (Culex pipiens pallens): Active; Activity (Musca domestica): inactive; inhibition of growth at 500 ppm (Rhizoctonia solani): 100%; inhibition of growth at 500 ppm (Helminthosporium): 100% |
| Clc1ccccc1-c1nnc(SCc2nc3ccccc3[nH]2)o1 | inactive | inactive | inactive | inactive | inactive | inactive | inactive | inactive | inactive | inactive | inactive | inactive | inactive | inactive | inactive | inactive | inactive | inactive | inactive | inactive | Activity (Spodoptera litura): inactive; Activity (Tetranychus cinnabarinus): inactive; Activity (Culex pipiens pallens): Active; Activity (Musca domestica): inactive; inhibition of growth at 500 ppm (Rhizoctonia solani): 56.2%; inhibition of growth at 500 ppm (Helminthosporium): 75% |
| Cc1ccc2[nH]c(CSc3nnc(-c4ccccc4)n3N)nc2c1 | inactive | inactive | inactive | inactive | inactive | inactive | inactive | inactive | inactive | inactive | inactive | inactive | inactive | inactive | inactive | inactive | inactive | inactive | inactive | inactive | Activity (Spodoptera litura): inactive; Activity (Tetranychus cinnabarinus): inactive; Activity (Culex pipiens pallens): Active; Activity (Musca domestica): inactive; inhibition of growth at 500 ppm (Rhizoctonia solani): 70.5%; inhibition of growth at 500 ppm (Helminthosporium): 81.2% |
| c1ccc2[nH]c(CSc3nnc(-c4ccncc4)s3)nc2c1 | inactive | inactive | inactive | inactive | inactive | inactive | inactive | inactive | inactive | inactive | inactive | inactive | inactive | inactive | inactive | inactive | inactive | inactive | inactive | inactive | Activity (Spodoptera litura): inactive; Activity (Tetranychus cinnabarinus): inactive; Activity (Culex pipiens pallens): Active; Activity (Musca domestica): inactive; inhibition of growth at 500 ppm (Rhizoctonia solani): 21.3%; inhibition of growth at 500 ppm (Helminthosporium): 54.5% |
| Nn1c(SCc2nc3ccccc3[nH]2)nnc1-c1ccc(Cl)cc1 | inactive | inactive | inactive | inactive | inactive | inactive | inactive | inactive | inactive | inactive | inactive | inactive | inactive | inactive | inactive | inactive | inactive | inactive | inactive | inactive | Activity (Spodoptera litura): inactive; Activity (Tetranychus cinnabarinus): inactive; Activity (Culex pipiens pallens): Active; Activity (Musca domestica): inactive; inhibition of growth at 500 ppm (Rhizoctonia solani): 20%; inhibition of growth at 500 ppm (Helminthosporium): 45.3% |
| c1ccc(-c2nnc(SCc3nc4ccccc4[nH]3)s2)cc1 | inactive | inactive | inactive | inactive | inactive | inactive | inactive | inactive | inactive | inactive | inactive | inactive | inactive | inactive | inactive | inactive | inactive | inactive | inactive | inactive | Activity (Spodoptera litura): inactive; Activity (Tetranychus cinnabarinus): inactive; Activity (Culex pipiens pallens): Active; Activity (Musca domestica): inactive; inhibition of growth at 500 ppm (Rhizoctonia solani): 69.8%; inhibition of growth at 500 ppm (Helminthosporium): 74.3% |
